An excerpt weighted towards active compounds, which were near 4.8% of everything screened.
XBP1 UPR activ – adaptive UPR (XBP1) activation. AID 463104. activation, % at 20 µM. actives 0.33% (n = 330,000). CHO-XBP1 luciferase reporter, IRE1-XBP1 UPR activation, luminescence; percent of tunicamycin response, DMSO as zero;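 active means versus positive control, 20 µM dose yields 30% or more activation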;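 further: 100% = tunicamycin at 10 µg/mL and 0% = DMSO only wells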
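incubation = overnight seeding at 37 °C, 6 h compound treatment at 37 °C | assay system = CHO-XBP1 cells stably carrying IRE1-XBP1-driven luciferase reporter | input = 1000 cells per well | detection = luciferase luminescence | dosing = single point, 20 µM final compound, 1% DMSO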
Beta cell apopt – blocks beta cell apoptosis. INS-1E cytokine-induced death, ATP luminescence, 48 h; percent of positive-control rescue, neutral wells zero. protection from apoptosis, % (test concentration not listed). actives 0.8% (n = 300,000);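 active means Every replicate reaches about 75%, or at least half do and their mean reaches it too, limit read from the data; inconclusive means At least half of replicates reach the limit but their mean does not; inactive means Under half of replicates reach the limit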;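 further: 0% = cytokine-treated negative control wells and 100% = positive control rescue; higher means more ATP so stronger rescue from cytokine killing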
SKKanGAS inh – blocks kanamycin growth of S. pyogenes SKKanGAS strain; inhibition, % at 7.5 µM; actives 1.3% (n = 300,000); AID 1662; BacTiter-Glo, 6 h;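 active means mean replicate score, as percent of positive control median, at least 50; inconclusive means mean below 50 but one replicate at or above 50; inactive means mean and every replicate below 50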;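 further: strain carries kanamycin resistance gene driven by streptokinase promoter and grows in 40 µg/ml kanamycin; loss of luminescence reflects streptokinase promoter inhibition or plain growth inhibition; 0% = median of DMSO wells and 100% = positive control at its reference dose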
CHOP UPR activ – activators of apoptotic arm of unfolded protein response (CHOP); CHO-CHOP luciferase reporter, UPR activation, luminescence; percent of tunicamycin response over DMSO baseline; activation, % at 10 µM; actives 0.34% (n = 330,000);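 active means at 10 µM dose, activation of 40% or more, normalized to positive control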;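 further: 100% = tunicamycin at 10 µg/mL and 0% = DMSO alone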
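System: CHO-CHOP luciferase reporter cell line | Buffer or medium: F12 medium containing 10% fetal bovine serum | Doses: One dose, 10 µM in 0.5% DMSO | Times: 6 h compound exposure at 37 °C after overnight seeding | Signal: Luciferase luminescence | Read-out: % activation vs tunicamycin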
CSC inhib – cancer stem cell inhibition. cancer stem cell-like cells viability, luminescence. inhibition, % at 7.5 µM. actives 1.1% (n = 300,000); in the data active means inhibition above about 75%; inconclusive means no clear call, values can overlap the other calls; tested in HMLE shEcad cells
Mdm2 MdmX PPI – inhibitors of human Mdm2/MdmX interaction | O15151+Q00987 | SaOS-2 split-luciferase Mdm2/MdmX complementation, luminescence | inhibition, % at 8 µM | actives 3% (n = 330,000) | AID 485346;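 active means inhibition of at least 50% at 8 µM in the primary screen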
Mdm2 MdmX conf – human Mdm2/MdmX binding inhibition, confirmed; shares compounds with Mdm2 MdmX PPI; luminescent assay; AID 489028; inhibition, % at 8 µM; actives 55% (n = 10,000); in the data active means inhibition above about 40%
FLuc counter – full-length luciferase inhibition in Mdm2/MdmX counter-screen; inhibition, % at 8 µM; SaOS-2 full-length luciferase counterscreen, luminescence; shares compounds with Mdm2 MdmX PPI; actives 77% (n = 6,200);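 active means mean inhibition at 8 µM reaching about 37%, which flags the compound as non-specific, limit read from the data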;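 further: p53-null SaOS-2 cells with luciferase driven by a doxycycline-inducible promoter; compound on cells about two nights before reading with doxycycline added after day one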
The depositor's hits bear a star; ? = inconclusive; / = no result shown.

SMILES	XBP1 UPR activ	Beta cell apopt	SKKanGAS inh	CHOP UPR activ	CSC inhib	Mdm2 MdmX PPI	Mdm2 MdmX conf	FLuc counter
Cc1cccc(-n2c(=O)[nH]c3c(C(N)=O)nc(-c4ccccc4Cl)nc32)c1	3	0	3	2	-12	2	/	/
CC1CCN(c2ccc3nnc(CCC(=O)N4CCN(c5ccccc5F)CC4)n3n2)CC1	3	3	-7	6	21	10	/	/
Cc1ccc(NC(=O)Nc2ccnc(-c3cccnc3)n2)cc1	3	-19	7	9	30	76*	71*	68*
CCn1c(CC(=O)Nc2cccc(OC)c2)nnc1SCC(=O)Nc1nccs1	-1	-1	-2	1	-5	57*	54*	59*
CC(C)(C)NC(=O)C(c1ccc(-c2ccccc2)cc1)N(C[C@H]1CC[C@@H]([C@@H]2CC[C@H](CO)O2)O1)C(=O)c1cccc(Cl)c1 (stereo partly drawn)	6	/	/	3	/	50*	11	/
CCOC(=O)c1c(C)[nH]c(C(=O)N/N=C/c2cccc(OC)c2)c1C	1	0	-6	1	50	53*	39	/
COc1ccc(-c2oc3c(OC)c(OC)c(OC)c(O)c3c(=O)c2OC)cc1OC	3	9	14	0	-9	79*	87*	47*
Cc1ccc(C(=O)C[n+]2ccc(Cc3ccccc3)cc2)cc1	-2	61	-4	0	1	52*	44*	63*
COc1ccccc1C1CC(=O)Nc2cc(C)c(C)cc21 (stereo not drawn)	-4	6	-2	-1	39	60*	55*	60*
O=c1oc2ccccc2cc1-c1csc(Nc2nc3ccc(F)cc3s2)n1	15	64	-5	4	24	40	/	/
COc1cccc(/C=N/c2oc(-c3ccccc3)cc2C#N)c1O	0	-5	-5	2	-5	12	/	/
COc1ccccc1N1CCN(C(=O)c2cc3c(C)nc4ccccc4c3o2)CC1	0	37	27	1	-12	54*	20	/
COc1ccc2nc(N(Cc3ccccc3)C(=O)CCNC(C)=O)sc2c1	2	4	0	1	4	12	/	/
COc1cc(C(=O)Nc2ccc3c(c2)nc(C)n3C)cc(OC)c1OC	-1	8	-14	4	15	67*	43*	61*
CCOC(=O)c1ccc(N2N=C(C)/C(=C/C=C/c3ccco3)C2=O)cc1	-4	5	3	1	2	-1	/	/
CC1CCCN(C(=O)c2nn(C)c3c2CS(=O)(=O)c2ccccc2-3)C1 (stereo not drawn)	-1	-6	8	1	12	-9	/	/
CN(Cc1nc2ccccc2c(=O)[nH]1)C(=O)c1cccc(S(=O)(=O)N2CCc3ccccc32)c1	-3	6	/	-1	24	81*	55*	68*
COC(=O)[C@@H]1CC[C@H](C)[C@@H](c2ccc(C)cc2)N1C(=O)c1ccc(/C=N/O[C@@H](C)c2cn([C@H](CO)Cc3ccccc3)nn2)cc1	-3	4	25	13	32	88*	66*	51*
Clc1ccc(-n2ncc3c(NCc4ccco4)ncnc32)cc1	6	/	23	0	49	-78	/	/
COc1ccc(-c2cc(C(F)(F)F)n3ncc(C(=O)N4CCc5ccccc5C4)c3n2)cc1	6	9	/	0	8	54*	22	/
COc1ccc(-c2cc(C3CCN(c4ccc(C(C)=O)cc4[N+](=O)[O-])CC3)[nH]n2)cc1	3	3	83*	5	76*	52*	46*	51*
CC(=O)c1cccc(OCc2cc(C(=O)NCCC3=CCCCC3)no2)c1	-7	1	-4	4	1	-116	/	/
CS(=O)(=O)c1ccc(Cl)c(NC(=O)COC(=O)COc2ccc3c(c2)CCC3)c1	-1	0	-1	-1	-2	-34	/	/
O=C(CCNC(=O)c1ccc(Br)cc1)NCc1ccccn1	2	-4	-8	0	/	-11	/	/
